Assay results published in PMC7925372 (Journal of thrombosis and haemostasis : JTH, 2021).
Numbering of substitutions follows the chain as printed.

Columns and labels:
[1] = cited from earlier work
warfarin-resistant rats = details: cited from earlier work
[2] = test system: VKD carboxylation in UBIAD1-knockout FIXgla-PC/HEK293 cells; test: VKD carboxylation in UBIAD1-knockout FIXgla-PC/HEK293 reporter cells; format: cell-based, human; details: increasing concentrations, 24 hours
[3] = test system: VKD carboxylation of reporter-protein FIXgla-PC in FIXgla-PC/HEK293 cells; format: cell-based, human; details: 24 hours
Procedure, shortened: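 FIXgla-PC/HEK293 cells are HEK293 cells stably expressing protein C whose Gla domain is swapped for factor IX's. They were cultured 24 h with test compound, either fixed at 1 μM or at increasing concentrations, as carboxylation substrate. FIXgla-PC carboxylation efficiency was measured by ELISA directly on culture medium. Activity was expressed relative to vitamin K1 set at 100%. Background activity comes from residual K vitamins in fetal bovine serum.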

GGCX = test: In vitro vitamin K epoxidation activity assay with GGCX enriched microsomes; format: biochemical; details: FLEEL, FIX-propeptide, KH2, 100 μM compound
[4] = test system: KO reductase (reduction of KO to vitamin K1); test: HPLC-based KO reductase activity in GGCX-knockout HEK293 cells; format: cell-based, human; details: GGCX-knockout HEK293, 10 μM KO, 10 μM compound, 6 hours
Procedure, shortened: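 GGCX-knockout FIXgla-PC/HEK293 cells (CRISPR-Cas9) were incubated 6 h in medium with 10 μM KO, with or without 10 μM test compound; DMSO-treated cells served as control. K vitamins were extracted from the cells and analysed by reversed-phase HPLC. KO reductase activity was scored as vitamin K1 formed, with vitamin E acetate as standard.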

VKOR F55A = biological target: T1, VKOR F55A (Homo sapiens, UniProt Q9BQB6, F55A); test: Inhibition potency of VKAs on VKOR mutation expressed in DGKO reporter cells; format: cell-based
T1 sequence (Q9BQB6 1-163 F55A): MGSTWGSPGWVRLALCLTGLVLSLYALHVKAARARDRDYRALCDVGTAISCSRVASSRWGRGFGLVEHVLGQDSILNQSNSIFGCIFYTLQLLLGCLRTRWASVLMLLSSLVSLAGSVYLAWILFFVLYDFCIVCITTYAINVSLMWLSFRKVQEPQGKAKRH

vitamin K reductase = test: HPLC-based vitamin K reductase activity; format: cell-based, human; details: DGKO cells, 10 μM vitamin K1, 10 μM compound, 6 hours
Procedure, shortened: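 Reporter cells lacking endogenous VKOR and VKORL (TALEN double knockout) were cultured 6 h with 10 μM vitamin K1, with or without 10 μM test compound; DMSO was the control. Cellular K vitamins were extracted for reversed-phase HPLC. Unstable KH2 was not measured; reduction was coupled to epoxidation, and activity was read as KO produced.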

VKOR W59R = biological target: T2, VKOR W59R (Homo sapiens, UniProt Q9BQB6, W59R); test: Inhibition potency of VKAs on VKOR mutation expressed in DGKO reporter cells; format: cell-based; details: read-out: IC50 ± standard deviation, 5 μM KO, 24 hours
T2 sequence (Q9BQB6 1-163 W59R): T1 sequence (Q9BQB6 1-163 F55A) with A55F, W59R

[5] = test system: VKD carboxylation of FIXgla-PC in FIXgla-PC/HEK293 cells; format: cell-based, human; details: 3 μM inhibitor, increasing concentrations of vitamin K1, 24 hours
HEK293 reporter cells = test: Cell viability assay in reporter cells; format: cell-based, human; details: corresponding concentrations of the carboxylation assay
VKOR A26P = biological target: T3, VKOR A26P (Homo sapiens, UniProt Q9BQB6, A26P); test: Inhibition potency of VKAs on VKOR mutation expressed in DGKO reporter cells; format: cell-based
T3 sequence (Q9BQB6 1-163 A26P): T1 sequence (Q9BQB6 1-163 F55A) with A26P, A55F

VKOR Y139F = biological target: T4, VKOR Y139F (Homo sapiens, UniProt Q9BQB6, Y139F); test: as above; format: cell-based; details: read-out: IC50 ± standard deviation, 5 μM KO, 24 hours
T4 sequence (Q9BQB6 1-163 Y139F): T1 sequence (Q9BQB6 1-163 F55A) with A55F, Y139F

[6] = test system: VKD carboxylation of FIXgla-PC in FIXgla-PC/HEK293 cells (KO as substrate); test: Inhibition of VKD carboxylation in FIXgla-PC/HEK293 cells with 5 μM KO; format: cell-based, human
VKOR L128R = biological target: T5, VKOR L128R (Homo sapiens, UniProt Q9BQB6, L128R); test: Inhibition potency of VKAs on VKOR mutation expressed in DGKO reporter cells; format: cell-based; details: read-out: IC50 ± standard deviation, 5 μM KO, 24 hours
T5 sequence (Q9BQB6 1-163 L128R): T1 sequence (Q9BQB6 1-163 F55A) with A55F, L128R

[7] = test system: vitamin K reductase (DGKO reporter cells); format: cell-based, human; details: increasing concentrations
wild-type VKOR = test: Inhibition potency of VKAs on VKOR transiently expressed in DGKO reporter cells; format: cell-based, human
[8] = test system: UBIAD1-dependent VKD carboxylation; format: cell-based, human; details: UBIAD1 transiently expressed in UBIAD1-knockout cells, increasing concentrations
Procedure, shortened: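 FIXgla-PC/HEK293 reporter cells with UBIAD1 knocked out by CRISPR-Cas9 were transiently transfected with UBIAD1 cDNA. Transfected cells were cultured with increasing concentrations of vitamin K analogue. FIXgla-PC carboxylation efficiency in the medium was then measured by ELISA, normalised to vitamin K1 as 100%.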

[9] = test system: naturally occurring VKOR mutations; details: cell-based functional study; cited from earlier work
[10] = test system: UBIAD1 (MK-4 production in HEK293 cells); test: Conversion of vitamin K derivatives to MK-4 in FIXgla-PC/HEK293 cells; format: cell-based, human; details: 10 μM VK-K-COT plus 5 μM warfarin, 6 hours, HPLC
[11] = 1 μM vitamin K derivative as substrate, FIXgla-PC/HEK293

C/C(=C\CC1=C(Cl)C(=O)c2ccccc2C1=O)CCCC(C)CCCC(C)CCCC(C)C (stereo not shown) [Chloro-K]
antagonism of vitamin K [1]: potent antagonist of vitamin K | anticoagulant effect in warfarin-resistant rats (warfarin-resistant rats): effective anticoagulant

CC(C)=CCC/C(C)=C/CC/C(C)=C/CC/C(C)=C/CC1=C(C)C(=O)c2ccccc2C1=O [MK-4, menaquinone-4]
support of VKD carboxylation as substrate in UBIAD1-knockout cells [2]: can efficiently support VKD carboxylation

CC1=C(Cc2ccccc2)C(=O)c2ccccc2C1=O [VK-M-Ben]
carboxylation activity (vitamin K1 normalized to 100%) [3, 11]: 3% | carboxylation activity as substrate, in words [3, 11]: abolished carboxylation activity

CC1=C(CC2=CC=CC=CC=C2)C(=O)c2ccccc2C1=O [VK-M-COT]
GGCX vitamin K epoxidation activity (GGCX): inhibits GGCX activity for vitamin K epoxidation | reduction of KO to vitamin K1 (HPLC) [4]: significantly decreased | IC50 (VKOR F55A; read-out: IC50 ± standard deviation, VKOR F55A in DGKO cells, 5 μM KO, 24 hours): 249 ± 66 nM | reduction of vitamin K (production of KO, HPLC) (vitamin K reductase): significantly decreased | IC50 (VKOR W59R): 615 ± 101 nM | reversal of inhibition of VKD carboxylation by vitamin K1 [5]: can be reversed equally with higher concentrations of vitamin K1 | cytotoxicity (cell viability) (HEK293 reporter cells): not due to the cytotoxicity | IC50 (VKOR A26P; read-out: IC50 ± standard deviation, VKOR A26P in DGKO cells, 5 μM KO, 24 hours): 487 ± 75 nM | IC50 (VKOR Y139F): 658 ± 54 nM | inhibition of reporter-protein carboxylation, KO as substrate ([6]; FIXgla-PC/HEK293, 5 μM KO, increasing concentrations): inhibited reporter-protein carboxylation | inhibition potency lower than warfarin (fold) ([6]; IC50 ratio to warfarin, FIXgla-PC/HEK293, 5 μM KO): ~ 20 fold | IC50 (VKOR L128R): 575 ± 132 nM | carboxylation activity as substrate, in words [3, 11]: activity lower than the background activity (DMSO) | dose-response of VKD carboxylation on concentration titration ([3]; increasing concentrations of vitamin K derivative): inhibitory dose-response curve | inhibition of reporter-protein carboxylation, vitamin K1 as substrate [7]: inhibited reporter-protein carboxylation | IC50 variation between warfarin-resistant VKOR mutations and wild-type VKOR (wild-type VKOR; A26P, F55A, W59R, L128R, Y139F vs wild type): less than 3 fold

CC1=CC(=O)c2ccccc2C1=O [menadione]
support of VKD carboxylation as substrate in UBIAD1-knockout cells [2]: unable to support reporter-protein carboxylation | VKD carboxylation activity after re-introduction of UBIAD1 [8]: regained VKD carboxylation activity

CC1=C(C/C=C(\C)CCC[C@H](C)CCC[C@H](C)CCCC(C)C)C(=O)c2ccccc2C1=O [vitamin K1, phylloquinone]
support of VKD carboxylation as substrate in UBIAD1-knockout cells [2]: can efficiently support VKD carboxylation

CC(=O)CC(c1ccccc1)c1c(O)c2ccccc2oc1=O (stereo not shown) [warfarin, reference compound]
increase of IC50 compared to wild-type VKOR (VKOR F55A; F55A vs wild type): 417 fold | variation of warfarin resistance among naturally occurring VKOR mutations [9]: over 100 fold | MK-4 epoxide in cells on VKOR inactivation [10]: MK-4 epoxide accumulated | reversal of inhibition of VKD carboxylation by vitamin K1 [5]: can be reversed equally with higher concentrations of vitamin K1 | increase of IC50 compared to wild-type VKOR (VKOR A26P; A26P vs wild type): 60 fold | IC50 ([6]; Homo sapiens, HEK293, 24 h, read-out: IC50 for VKD carboxylation): 12.5 nM | effect of warfarin-resistant VKOR mutations on inhibition potency (wild-type VKOR; all warfarin-resistant VKOR mutations tested vs wild type): up to 400 fold
